IC50 data for two compounds are collected here from BindingDB's records for doi:10.1021/np070447m (2008).

For test [1], the target named is Receptor tyrosine-protein kinase erbB-2 (Homo sapiens, UniProt P04626). Nature of the test: Inhibition of recombinant ERBB2.
The target in test [2] is Vascular endothelial growth factor receptor 2 (Homo sapiens, UniProt P35968). Nature of the test: Inhibition of recombinant VEGFR2. In outline:
(§1)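 Purified recombinant kinase, 50 µL reaction. 1 µM [γ-33P]-ATP with substrate; compound added in 10% DMSO. Tested over several concentrations; IC50 in g/mL.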

For test [3], the target named is Insulin-like growth factor 1 receptor (Homo sapiens, UniProt P08069). Nature of the test: Inhibition of recombinant IGF1R. The method in brief: as §1
Test [4] concerns the target Casein kinase II subunit alpha (Homo sapiens, UniProt P68400). Nature of the test: Inhibition of recombinant CK2alpha1. The method in brief:
as §1

The target of test [5] is Vascular endothelial growth factor receptor 3 (Homo sapiens, UniProt P35916). Nature of the test: Inhibition of recombinant VEGFR3. The method in brief:
as §1

In test [6] the target is Cyclin-dependent kinase 4/G1/S-specific cyclin-D1 (Homo sapiens, UniProt P11802). Nature of the test: Inhibition of recombinant CDK4/CycD1.
For another test, the target named is Angiopoietin-1 receptor (Homo sapiens, UniProt Q02763). Description: Inhibition of recombinant TIE2.
Test [7] deals with Mitogen-activated protein kinase kinase kinase 8 (Homo sapiens, UniProt P41279). Nature of the test: Inhibition of recombinant COT.
Test [8] concerns the target RAC-alpha serine/threonine-protein kinase (Homo sapiens, UniProt P31749). Nature of the test: Inhibition of recombinant AKT1. The method in brief:
as §1

For another test, the target named is T1, Ephrin type-B receptor 4 (Homo sapiens, UniProt P54760).
T1 sequence (P54760 whole entry): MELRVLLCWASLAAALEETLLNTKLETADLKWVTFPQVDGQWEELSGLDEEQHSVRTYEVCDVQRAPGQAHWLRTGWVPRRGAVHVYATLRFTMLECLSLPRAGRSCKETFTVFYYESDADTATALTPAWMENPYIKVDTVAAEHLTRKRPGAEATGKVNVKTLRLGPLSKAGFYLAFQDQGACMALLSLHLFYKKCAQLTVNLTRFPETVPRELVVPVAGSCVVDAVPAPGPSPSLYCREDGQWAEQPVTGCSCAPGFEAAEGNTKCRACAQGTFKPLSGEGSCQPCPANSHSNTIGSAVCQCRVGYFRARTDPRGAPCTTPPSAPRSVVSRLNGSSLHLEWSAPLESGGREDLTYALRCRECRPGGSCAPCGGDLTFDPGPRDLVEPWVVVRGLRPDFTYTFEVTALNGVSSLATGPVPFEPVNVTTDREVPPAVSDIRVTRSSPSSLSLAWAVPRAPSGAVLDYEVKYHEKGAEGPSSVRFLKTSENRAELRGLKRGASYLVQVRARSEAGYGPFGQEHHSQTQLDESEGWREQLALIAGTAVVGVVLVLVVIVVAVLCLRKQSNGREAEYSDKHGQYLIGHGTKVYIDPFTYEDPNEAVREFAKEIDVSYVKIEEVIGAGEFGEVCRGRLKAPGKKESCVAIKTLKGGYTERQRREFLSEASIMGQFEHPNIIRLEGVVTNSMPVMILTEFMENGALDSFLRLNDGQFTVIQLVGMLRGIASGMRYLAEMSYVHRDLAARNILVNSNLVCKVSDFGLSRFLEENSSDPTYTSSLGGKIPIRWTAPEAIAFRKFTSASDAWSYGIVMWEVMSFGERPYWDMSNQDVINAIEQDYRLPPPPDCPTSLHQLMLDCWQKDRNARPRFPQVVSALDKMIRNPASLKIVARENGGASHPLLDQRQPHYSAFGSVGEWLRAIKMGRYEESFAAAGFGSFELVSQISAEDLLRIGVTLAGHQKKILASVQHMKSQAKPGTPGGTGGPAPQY
Description: Inhibition of recombinant EPHB4. In outline: as §1

A further test has as its target T2, Aurora kinase A (Homo sapiens, UniProt O14965).
T2 sequence (O14965 whole entry): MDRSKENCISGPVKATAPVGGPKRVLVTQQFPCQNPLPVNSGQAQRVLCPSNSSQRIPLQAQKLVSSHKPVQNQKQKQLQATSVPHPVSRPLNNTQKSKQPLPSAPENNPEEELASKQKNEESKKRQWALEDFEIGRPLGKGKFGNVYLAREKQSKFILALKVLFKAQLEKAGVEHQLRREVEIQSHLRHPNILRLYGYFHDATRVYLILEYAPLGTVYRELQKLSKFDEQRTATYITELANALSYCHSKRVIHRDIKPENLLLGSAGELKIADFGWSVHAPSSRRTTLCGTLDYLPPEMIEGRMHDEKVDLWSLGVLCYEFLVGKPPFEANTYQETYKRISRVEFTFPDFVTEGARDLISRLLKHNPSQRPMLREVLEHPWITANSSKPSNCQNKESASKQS
Nature of the test: Inhibition of recombinant Aurora A. In outline:
as §1

For test [9], the target named is T3, Receptor-type tyrosine-protein kinase FLT3 (Homo sapiens, UniProt P36888).
T3 sequence (P36888 whole entry): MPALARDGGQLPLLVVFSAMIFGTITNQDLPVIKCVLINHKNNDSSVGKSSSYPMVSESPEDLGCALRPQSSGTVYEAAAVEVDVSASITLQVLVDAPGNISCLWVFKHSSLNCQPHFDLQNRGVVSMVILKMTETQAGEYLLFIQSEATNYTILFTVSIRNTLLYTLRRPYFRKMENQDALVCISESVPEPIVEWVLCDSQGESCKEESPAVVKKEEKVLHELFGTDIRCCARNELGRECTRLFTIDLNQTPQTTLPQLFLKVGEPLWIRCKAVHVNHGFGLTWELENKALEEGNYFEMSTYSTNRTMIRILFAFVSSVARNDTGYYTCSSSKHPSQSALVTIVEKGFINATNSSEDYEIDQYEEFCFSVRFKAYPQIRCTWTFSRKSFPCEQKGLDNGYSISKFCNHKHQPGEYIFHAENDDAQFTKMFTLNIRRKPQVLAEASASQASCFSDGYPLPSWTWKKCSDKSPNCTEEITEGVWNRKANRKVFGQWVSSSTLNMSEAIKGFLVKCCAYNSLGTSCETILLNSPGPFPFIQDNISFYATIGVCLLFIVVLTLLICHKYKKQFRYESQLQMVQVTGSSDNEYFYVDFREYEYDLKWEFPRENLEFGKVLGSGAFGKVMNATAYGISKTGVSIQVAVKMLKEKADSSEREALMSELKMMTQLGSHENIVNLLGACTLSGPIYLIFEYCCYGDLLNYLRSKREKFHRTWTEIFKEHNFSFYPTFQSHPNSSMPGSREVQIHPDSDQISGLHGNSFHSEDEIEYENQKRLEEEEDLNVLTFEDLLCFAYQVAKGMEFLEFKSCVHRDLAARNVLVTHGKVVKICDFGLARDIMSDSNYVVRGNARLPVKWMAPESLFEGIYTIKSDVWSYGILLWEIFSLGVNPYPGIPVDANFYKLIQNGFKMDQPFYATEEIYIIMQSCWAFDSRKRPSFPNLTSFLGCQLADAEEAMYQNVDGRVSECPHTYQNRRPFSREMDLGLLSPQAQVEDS
Nature of the test: Inhibition of recombinant FLT3. The method in brief: as §1

Test [10] deals with Hepatocyte growth factor receptor (Homo sapiens, UniProt P08581). Description: Inhibition of recombinant MET.
In test [11] the target is Serine/threonine-protein kinase B-raf (Homo sapiens, UniProt P15056, V600E). Nature of the test: Inhibition of recombinant B-RAF-V600E mutant. In outline:
as §1

Sequence of Vascular endothelial growth factor receptor 2 (P35968 whole entry): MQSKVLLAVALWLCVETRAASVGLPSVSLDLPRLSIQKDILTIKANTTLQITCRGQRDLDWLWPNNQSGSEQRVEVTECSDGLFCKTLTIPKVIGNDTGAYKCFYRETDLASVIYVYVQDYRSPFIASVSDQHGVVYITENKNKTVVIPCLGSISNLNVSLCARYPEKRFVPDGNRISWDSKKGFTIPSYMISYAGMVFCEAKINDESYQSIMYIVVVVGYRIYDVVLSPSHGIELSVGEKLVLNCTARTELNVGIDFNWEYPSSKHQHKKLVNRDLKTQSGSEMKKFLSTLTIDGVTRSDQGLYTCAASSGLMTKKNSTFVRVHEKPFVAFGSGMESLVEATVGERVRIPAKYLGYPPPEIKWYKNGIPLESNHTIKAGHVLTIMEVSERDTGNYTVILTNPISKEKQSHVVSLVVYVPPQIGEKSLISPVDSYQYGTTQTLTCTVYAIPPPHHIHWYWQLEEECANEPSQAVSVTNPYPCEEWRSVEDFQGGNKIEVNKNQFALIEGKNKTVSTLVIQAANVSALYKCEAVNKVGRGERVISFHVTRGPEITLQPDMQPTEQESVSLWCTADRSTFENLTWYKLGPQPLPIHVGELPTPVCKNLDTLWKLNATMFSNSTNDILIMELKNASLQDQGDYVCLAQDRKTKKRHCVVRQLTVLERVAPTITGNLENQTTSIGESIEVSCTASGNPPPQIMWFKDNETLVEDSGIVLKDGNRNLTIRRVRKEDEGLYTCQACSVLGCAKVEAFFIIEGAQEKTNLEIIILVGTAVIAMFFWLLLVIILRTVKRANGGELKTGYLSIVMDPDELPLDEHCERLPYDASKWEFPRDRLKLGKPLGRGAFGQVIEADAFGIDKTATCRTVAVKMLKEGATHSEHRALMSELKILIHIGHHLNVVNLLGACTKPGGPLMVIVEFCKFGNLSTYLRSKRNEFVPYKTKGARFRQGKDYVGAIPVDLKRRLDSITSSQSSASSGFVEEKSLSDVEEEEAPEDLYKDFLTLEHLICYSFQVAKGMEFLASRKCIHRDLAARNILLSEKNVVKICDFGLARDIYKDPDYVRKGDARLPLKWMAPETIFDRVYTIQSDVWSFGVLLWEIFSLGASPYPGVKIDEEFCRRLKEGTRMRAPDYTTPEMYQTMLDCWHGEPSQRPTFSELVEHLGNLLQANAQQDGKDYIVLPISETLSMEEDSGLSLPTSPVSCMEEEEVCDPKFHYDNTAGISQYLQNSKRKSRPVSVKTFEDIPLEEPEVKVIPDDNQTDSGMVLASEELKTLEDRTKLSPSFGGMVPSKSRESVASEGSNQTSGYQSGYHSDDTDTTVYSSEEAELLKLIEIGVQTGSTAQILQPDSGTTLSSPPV
Sequence of Receptor tyrosine-protein kinase erbB-2 (P04626 whole entry): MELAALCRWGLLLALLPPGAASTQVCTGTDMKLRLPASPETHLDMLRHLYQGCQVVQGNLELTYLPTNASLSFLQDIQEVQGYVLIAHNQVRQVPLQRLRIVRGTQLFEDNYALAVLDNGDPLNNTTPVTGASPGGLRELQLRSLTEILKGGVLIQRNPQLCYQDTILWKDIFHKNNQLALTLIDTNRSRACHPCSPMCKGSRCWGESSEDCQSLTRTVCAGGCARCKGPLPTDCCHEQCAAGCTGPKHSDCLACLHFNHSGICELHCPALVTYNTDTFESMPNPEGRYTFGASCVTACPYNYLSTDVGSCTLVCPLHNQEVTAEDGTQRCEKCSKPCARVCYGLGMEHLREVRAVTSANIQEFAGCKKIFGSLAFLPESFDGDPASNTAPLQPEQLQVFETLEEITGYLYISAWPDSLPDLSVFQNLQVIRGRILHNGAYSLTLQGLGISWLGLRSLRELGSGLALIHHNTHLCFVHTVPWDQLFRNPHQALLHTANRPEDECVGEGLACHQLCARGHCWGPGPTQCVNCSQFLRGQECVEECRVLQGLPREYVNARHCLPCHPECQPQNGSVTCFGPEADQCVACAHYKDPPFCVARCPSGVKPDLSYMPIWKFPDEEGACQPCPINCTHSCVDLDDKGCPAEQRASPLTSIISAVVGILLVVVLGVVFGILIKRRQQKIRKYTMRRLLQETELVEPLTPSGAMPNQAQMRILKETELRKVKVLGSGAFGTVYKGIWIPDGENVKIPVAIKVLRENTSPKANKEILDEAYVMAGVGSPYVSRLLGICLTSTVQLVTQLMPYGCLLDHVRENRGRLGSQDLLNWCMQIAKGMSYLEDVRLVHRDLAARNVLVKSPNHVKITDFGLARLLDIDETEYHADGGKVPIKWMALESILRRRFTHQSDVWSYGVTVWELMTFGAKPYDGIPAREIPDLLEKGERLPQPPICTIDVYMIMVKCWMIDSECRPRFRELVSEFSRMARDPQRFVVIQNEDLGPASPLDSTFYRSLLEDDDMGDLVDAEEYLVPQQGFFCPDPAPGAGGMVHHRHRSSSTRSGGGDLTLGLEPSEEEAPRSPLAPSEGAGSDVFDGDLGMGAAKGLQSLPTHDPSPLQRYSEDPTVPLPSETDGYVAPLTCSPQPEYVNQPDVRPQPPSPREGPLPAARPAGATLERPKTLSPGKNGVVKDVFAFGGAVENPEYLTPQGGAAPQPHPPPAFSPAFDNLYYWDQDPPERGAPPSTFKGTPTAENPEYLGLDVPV
Sequence of Insulin-like growth factor 1 receptor (P08069 31-736 limits assumed): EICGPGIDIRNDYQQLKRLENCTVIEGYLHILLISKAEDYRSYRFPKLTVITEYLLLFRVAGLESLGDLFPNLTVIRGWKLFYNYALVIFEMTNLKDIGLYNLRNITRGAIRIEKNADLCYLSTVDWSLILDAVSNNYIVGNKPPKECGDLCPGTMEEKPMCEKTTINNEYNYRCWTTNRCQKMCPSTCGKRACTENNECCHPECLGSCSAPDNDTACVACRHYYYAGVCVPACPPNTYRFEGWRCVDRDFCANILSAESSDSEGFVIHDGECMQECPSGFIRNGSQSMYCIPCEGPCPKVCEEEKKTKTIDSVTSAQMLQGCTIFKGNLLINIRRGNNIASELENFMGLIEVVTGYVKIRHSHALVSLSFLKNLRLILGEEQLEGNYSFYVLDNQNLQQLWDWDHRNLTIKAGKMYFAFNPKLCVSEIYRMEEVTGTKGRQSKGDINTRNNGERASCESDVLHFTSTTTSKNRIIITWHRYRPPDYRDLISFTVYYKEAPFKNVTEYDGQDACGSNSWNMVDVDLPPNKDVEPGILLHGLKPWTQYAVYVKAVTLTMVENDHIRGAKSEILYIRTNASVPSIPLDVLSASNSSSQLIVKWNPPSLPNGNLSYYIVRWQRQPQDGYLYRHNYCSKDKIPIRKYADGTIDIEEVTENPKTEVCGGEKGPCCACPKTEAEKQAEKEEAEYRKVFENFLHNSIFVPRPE
Sequence of Insulin-like growth factor 1 receptor (P08069 741-1367 limits assumed): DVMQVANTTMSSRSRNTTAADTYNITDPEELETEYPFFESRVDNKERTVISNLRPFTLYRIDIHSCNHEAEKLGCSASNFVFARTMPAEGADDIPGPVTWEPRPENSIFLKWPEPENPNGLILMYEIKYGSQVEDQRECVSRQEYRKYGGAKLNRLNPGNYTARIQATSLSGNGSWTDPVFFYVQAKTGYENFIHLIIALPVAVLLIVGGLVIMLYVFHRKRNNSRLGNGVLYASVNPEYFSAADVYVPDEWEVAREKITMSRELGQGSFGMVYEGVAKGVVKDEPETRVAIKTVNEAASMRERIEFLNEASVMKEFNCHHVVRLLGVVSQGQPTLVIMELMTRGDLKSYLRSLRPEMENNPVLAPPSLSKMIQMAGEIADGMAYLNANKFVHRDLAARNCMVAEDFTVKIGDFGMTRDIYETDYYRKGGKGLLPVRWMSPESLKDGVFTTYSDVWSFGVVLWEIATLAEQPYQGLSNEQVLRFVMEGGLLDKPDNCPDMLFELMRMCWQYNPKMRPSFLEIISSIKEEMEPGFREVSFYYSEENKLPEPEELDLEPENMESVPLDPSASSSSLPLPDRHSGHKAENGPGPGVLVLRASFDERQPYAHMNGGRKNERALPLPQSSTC
Sequence of Cyclin-dependent kinase 4/G1/S-specific cyclin-D1 (P11802 whole entry): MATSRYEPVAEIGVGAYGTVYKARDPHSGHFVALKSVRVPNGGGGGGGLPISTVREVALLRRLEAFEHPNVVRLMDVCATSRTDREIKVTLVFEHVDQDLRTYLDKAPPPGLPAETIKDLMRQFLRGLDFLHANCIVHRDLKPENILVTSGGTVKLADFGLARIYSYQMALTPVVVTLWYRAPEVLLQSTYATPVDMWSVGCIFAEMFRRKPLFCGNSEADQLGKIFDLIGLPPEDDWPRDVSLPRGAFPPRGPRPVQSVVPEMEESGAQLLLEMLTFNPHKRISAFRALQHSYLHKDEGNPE
Sequence of Cyclin-dependent kinase 4/G1/S-specific cyclin-D1 (P24385 whole entry, further chain): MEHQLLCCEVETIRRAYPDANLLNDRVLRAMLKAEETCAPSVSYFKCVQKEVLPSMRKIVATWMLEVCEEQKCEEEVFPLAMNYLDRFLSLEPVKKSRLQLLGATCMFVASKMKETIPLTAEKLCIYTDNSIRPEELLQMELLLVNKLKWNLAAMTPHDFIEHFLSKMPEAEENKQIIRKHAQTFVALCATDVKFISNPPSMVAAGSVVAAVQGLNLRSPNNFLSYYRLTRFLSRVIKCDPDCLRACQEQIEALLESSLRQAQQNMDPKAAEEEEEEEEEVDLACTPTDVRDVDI
Sequence of Casein kinase II subunit alpha (P68400 whole entry): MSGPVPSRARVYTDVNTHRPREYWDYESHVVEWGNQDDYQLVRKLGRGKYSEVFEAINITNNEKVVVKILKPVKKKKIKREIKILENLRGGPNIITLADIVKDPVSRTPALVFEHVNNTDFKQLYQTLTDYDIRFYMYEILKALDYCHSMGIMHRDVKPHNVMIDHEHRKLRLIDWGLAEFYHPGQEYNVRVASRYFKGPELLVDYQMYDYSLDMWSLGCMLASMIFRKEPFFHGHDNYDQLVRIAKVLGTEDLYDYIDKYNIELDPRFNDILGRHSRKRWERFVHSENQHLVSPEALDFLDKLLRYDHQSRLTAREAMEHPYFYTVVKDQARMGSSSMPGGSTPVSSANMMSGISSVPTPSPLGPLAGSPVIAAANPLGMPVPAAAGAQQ

For `COc1cc(O)c2c(c1)-c1cc(O)c(O)cc1COC2=O` [Alterlactone], the concentration for half-maximal inhibition (IC50) in [1], in [2], in test [3], in test [4], in [5] and in [6] was more than 34.6 µM each time. For the same compound, the 50% inhibitory concentration (IC50) (at Angiopoietin-1 receptor; in test [7]; in test [8]; at Ephrin type-B receptor 4; on Aurora kinase A; in test [9]) was more than 34.6 µM throughout. Moreover, the IC50 in test [10] and in test [11] was more than 34.6 µM in each case.
For the compound `COc1cc(O)c2c(c1)C1(OC2=O)C(=O)C(=O)CC1C` (stereo not drawn) [TALAROFLAVONE], the IC50 in test [1], in [2], in [3], in test [4], in [5] and in test [6] was more than 36.2 µM each time. The IC50 (on Angiopoietin-1 receptor; in test [7]; in [8]; on Ephrin type-B receptor 4; on Aurora kinase A; in [9]) was more than 36.2 µM in each case. Further, the half-inhibitory concentration (IC50) in test [10] and in test [11] was more than 36.2 µM throughout.
